Assay results published in ChEMBL document CHEMBL4371041, “Synthesis and evaluation of thieno[3,2-d]pyrimidine derivatives as novel FMS inhibitors” (Bioorg Med Chem Lett, 2019).

Columns and labels:
[1] = target: Epidermal growth factor receptor (Homo sapiens) (UniProt P00533); test: Inhibition of recombinant human N-terminal GST-tagged EGFR (696 to end residues) expressed in baculovirus infected Sf21 insect cells at 1 uM using Angiotensin2 peptide as substrate in presence of [gamma-33P]-ATP or [gamma-32P]-ATP relative to control
Epidermal growth factor receptor (Homo sapiens), sequence (P00533 whole entry, the tested form may be a part): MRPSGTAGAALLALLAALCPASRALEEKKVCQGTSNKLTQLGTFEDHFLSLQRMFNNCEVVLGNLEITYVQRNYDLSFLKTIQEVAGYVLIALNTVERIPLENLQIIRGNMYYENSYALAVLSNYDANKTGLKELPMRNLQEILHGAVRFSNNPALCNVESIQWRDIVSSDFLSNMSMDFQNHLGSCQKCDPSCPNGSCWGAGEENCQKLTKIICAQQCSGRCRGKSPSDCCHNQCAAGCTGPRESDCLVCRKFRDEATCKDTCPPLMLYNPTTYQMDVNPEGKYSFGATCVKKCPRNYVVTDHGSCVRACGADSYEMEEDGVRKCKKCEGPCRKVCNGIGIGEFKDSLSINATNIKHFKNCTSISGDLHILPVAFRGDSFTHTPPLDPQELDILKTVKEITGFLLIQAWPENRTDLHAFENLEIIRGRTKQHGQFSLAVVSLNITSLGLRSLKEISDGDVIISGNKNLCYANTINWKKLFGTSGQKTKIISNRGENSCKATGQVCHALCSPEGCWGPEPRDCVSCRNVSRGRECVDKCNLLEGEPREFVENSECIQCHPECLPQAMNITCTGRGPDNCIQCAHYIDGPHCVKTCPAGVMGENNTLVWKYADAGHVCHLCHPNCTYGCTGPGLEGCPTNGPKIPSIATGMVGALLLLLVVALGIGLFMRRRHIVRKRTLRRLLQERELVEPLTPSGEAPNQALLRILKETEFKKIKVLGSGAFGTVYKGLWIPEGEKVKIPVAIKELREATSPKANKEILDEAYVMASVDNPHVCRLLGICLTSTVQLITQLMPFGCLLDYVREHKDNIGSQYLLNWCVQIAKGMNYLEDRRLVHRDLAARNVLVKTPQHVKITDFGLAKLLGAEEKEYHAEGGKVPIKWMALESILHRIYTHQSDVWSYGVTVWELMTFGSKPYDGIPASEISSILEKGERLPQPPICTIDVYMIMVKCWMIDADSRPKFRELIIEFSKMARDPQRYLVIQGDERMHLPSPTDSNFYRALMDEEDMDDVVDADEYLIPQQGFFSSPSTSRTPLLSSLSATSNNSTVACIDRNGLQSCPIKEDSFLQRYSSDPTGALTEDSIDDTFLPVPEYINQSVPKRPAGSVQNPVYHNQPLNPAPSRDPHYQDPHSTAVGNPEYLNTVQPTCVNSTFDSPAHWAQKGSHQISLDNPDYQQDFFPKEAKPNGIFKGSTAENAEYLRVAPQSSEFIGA

[2] = system: RAF proto-oncogene serine/threonine-protein kinase (Homo sapiens), P04049 [Y340D,Y341D]; test: Inhibition of recombinant human N-terminal GST-tagged c-RAF Y340D/Y341D double mutant (306 to 648 residues) expressed in baculovirus infected Sf21 insect cells at 1 uM using MEK1(K97R) as substrate in presence of [gamma-33P]-ATP or [gamma-32P]-ATP relative to control
RAF proto-oncogene serine/threonine-protein kinase (Homo sapiens), P04049 [Y340D,Y341D], sequence (P04049 whole entry Y340D/Y341D, the tested form may be a part): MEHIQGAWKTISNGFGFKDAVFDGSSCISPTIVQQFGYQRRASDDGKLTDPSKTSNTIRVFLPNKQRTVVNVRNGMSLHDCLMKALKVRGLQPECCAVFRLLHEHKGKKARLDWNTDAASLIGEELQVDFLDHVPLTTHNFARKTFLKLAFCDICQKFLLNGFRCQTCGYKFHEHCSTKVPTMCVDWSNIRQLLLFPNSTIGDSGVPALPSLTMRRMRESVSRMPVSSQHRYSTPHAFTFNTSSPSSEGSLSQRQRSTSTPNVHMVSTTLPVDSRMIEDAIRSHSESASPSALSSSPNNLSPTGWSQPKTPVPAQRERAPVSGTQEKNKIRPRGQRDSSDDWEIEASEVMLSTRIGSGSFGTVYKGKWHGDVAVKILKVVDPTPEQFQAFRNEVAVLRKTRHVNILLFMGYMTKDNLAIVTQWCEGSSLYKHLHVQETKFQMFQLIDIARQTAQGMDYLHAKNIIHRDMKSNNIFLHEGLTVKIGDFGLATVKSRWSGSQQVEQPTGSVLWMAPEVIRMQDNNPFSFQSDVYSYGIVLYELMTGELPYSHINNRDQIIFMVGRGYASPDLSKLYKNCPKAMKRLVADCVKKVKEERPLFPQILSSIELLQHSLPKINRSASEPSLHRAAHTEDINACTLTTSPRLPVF

[3] = target: Mast/stem cell growth factor receptor Kit (Homo sapiens) (UniProt P10721); test: Inhibition of recombinant human N-terminal GST-tagged c-Kit (544 to end residues) expressed in baculovirus infected Sf21 insect cells at 1 uM using Poly (Glu4-Tyr) (4:1) as substrate in presence of [gamma-33P]-ATP or [gamma-32P]-ATP relative to control
[4] = target: Tyrosine-protein kinase receptor UFO (Homo sapiens) (UniProt P30530); test: Inhibition of recombinant human N-terminal His6-tagged Axl (473 to end residues) expressed in baculovirus infected Sf21 insect cells at 1 uM using Axltide as substrate in presence of [gamma-33P]-ATP or [gamma-32P]-ATP relative to control
[5] = target: Vascular endothelial growth factor receptor 2 (Homo sapiens, UniProt P35968); test: Inhibition of recombinant human N-terminal His6-tagged KDR (790 to end residues) expressed in baculovirus infected Sf21 insect cells at 1 uM using MBP as substrate in presence of [gamma-33P]-ATP or [gamma-32P]-ATP relative to control
[6] = target: Proto-oncogene tyrosine-protein kinase Src (Homo sapiens) (UniProt P12931); test: Inhibition of recombinant human N-terminal His6-tagged Src (1 to 530 residues) expressed in baculovirus infected Sf21 insect cells at 1 uM in presence of [gamma-33P]-ATP or [gamma-32P]-ATP relative to control
[7] = Half life in CD-1 mouse at 10 mg/kg, po; type: ADME, organism-based; details: in vivo
[8] = Cmax in CD-1 mouse at 10 mg/kg, po; type: ADME, organism-based; set-up: dose 10 mg/kg, route oral; details: in vivo
[9] = Half life in CD-1 mouse at 3 mg/kg, iv; type: ADME, organism-based; details: in vivo
MDA-MB-231 [10] = test: Synergistic growth inhibition of human MDA-MB-231 cells assessed as combination index at 5 uM after 24 hrs in presence of paclitaxel by MTS assay; type: functional
Method in brief: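 MDA-MB-231 human breast adenocarcinoma cells were treated with the test agent, paclitaxel, or both together, and cell growth inhibition was measured. Synergy was expressed as a combination index (CI) calculated from the growth-inhibition data.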

[11] = target: Ephrin type-A receptor 5 (Homo sapiens) (UniProt P54756); test: Inhibition of recombinant human N-terminal His6-tagged EphA5 (655 to 956 residues) expressed in baculovirus infected Sf21 insect cells at 1 uM using Axltide as substrate in presence of [gamma-33P]-ATP or [gamma-32P]-ATP relative to control
MDA-MB-231 [12] = test: Antiinvasive activity against human MDA-MB-231 cells at 1 uM after 72 hrs by luciferase reporter-based matrigel-coated transwell assay relative to control; type: functional
Method in brief: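 Invasion of luciferase-expressing MDA-MB-231 cells assessed in a system including RAW264.7 mouse macrophages, across a dose range including 1 μM; invasion read by luciferase signal relative to untreated control.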

[13] = target: High affinity nerve growth factor receptor (Homo sapiens) (UniProt P04629); test: Inhibition of recombinant human N-terminal His6-tagged TrkA (440 to end residues) expressed in baculovirus infected Sf21 insect cells at 1 uM using KKKSPGEYVNIEFG as substrate in presence of [gamma-33P]-ATP or [gamma-32P]-ATP relative to control
High affinity nerve growth factor receptor (Homo sapiens), sequence (P04629 33-796 limits assumed): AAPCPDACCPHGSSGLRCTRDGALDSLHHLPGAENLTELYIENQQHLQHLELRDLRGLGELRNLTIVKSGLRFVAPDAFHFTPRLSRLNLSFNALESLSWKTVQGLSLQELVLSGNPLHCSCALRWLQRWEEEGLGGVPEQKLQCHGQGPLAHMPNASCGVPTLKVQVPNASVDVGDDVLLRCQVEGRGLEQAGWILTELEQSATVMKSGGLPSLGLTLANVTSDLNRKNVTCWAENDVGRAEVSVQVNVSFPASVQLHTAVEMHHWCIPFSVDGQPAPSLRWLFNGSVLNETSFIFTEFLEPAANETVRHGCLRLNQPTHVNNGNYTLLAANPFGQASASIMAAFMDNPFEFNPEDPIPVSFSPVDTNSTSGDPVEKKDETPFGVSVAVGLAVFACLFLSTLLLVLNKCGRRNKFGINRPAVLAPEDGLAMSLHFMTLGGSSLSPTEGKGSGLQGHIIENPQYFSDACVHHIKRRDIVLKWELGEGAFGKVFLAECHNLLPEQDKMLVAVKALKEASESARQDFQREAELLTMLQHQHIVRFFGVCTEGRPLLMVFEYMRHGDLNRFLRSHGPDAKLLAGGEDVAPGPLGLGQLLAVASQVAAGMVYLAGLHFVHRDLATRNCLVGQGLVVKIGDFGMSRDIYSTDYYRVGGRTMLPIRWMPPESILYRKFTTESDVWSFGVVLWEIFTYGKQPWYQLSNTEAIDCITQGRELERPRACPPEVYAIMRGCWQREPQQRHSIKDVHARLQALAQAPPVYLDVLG

Cytochrome P450 2C9 = Cytochrome P450 2C9 (Homo sapiens, UniProt P11712); test: Inhibition of CYP2C9 in human liver microsomes by LC-MS/MS analysis; type: ADME
Cytochrome P450 2C9, sequence (P11712 whole entry): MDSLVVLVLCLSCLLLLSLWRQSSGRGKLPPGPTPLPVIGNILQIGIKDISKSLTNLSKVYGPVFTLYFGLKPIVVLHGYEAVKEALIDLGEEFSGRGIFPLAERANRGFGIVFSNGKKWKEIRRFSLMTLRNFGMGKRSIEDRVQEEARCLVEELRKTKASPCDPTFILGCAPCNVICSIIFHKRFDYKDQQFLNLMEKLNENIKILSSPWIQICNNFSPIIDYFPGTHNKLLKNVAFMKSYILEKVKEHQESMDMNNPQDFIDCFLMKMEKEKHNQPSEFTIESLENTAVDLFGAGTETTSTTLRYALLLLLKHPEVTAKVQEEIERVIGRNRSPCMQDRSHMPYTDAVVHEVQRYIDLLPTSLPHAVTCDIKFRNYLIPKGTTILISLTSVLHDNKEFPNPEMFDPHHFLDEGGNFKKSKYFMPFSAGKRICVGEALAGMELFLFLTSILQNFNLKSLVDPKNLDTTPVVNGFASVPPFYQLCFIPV
Method in brief: (§1)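 Reversible CYP inhibition measured in human liver microsomes; metabolite formation quantified by LC/MS/MS.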

Cytochrome P450 3A4 = Cytochrome P450 3A4 (Homo sapiens, UniProt P08684); test: Inhibition of CYP3A4 in human liver microsomes by LC-MS/MS analysis; type: ADME; method in brief: as §1
MDA-MB-231 [14] = test: Inhibition of paclitaxel-induced FMS expression in human MDA-MB-231 cells by Western blot analysis; type: functional, cell-based
[15] = Volume of distribution in CD-1 mouse at 3 mg/kg, iv; type: ADME, organism-based; details: in vivo
[16] = target: RAF proto-oncogene serine/threonine-protein kinase (Homo sapiens, UniProt P04049, Y340D/Y341D); test: Inhibition of recombinant human N-terminal GST-tagged c-RAF Y340D/Y341D double mutant (306 to 648 residues) expressed in baculovirus infected Sf21 insect cells using MEK1(K97R) as substrate in presence of [gamma-33P]-ATP or [gamma-32P]-ATP
RAF proto-oncogene serine/threonine-protein kinase, sequence (P04049 whole entry Y340D/Y341D, the tested form may be a part): as the sequence (P04049 whole entry Y340D/Y341D, the tested form may be a part) above

[17] = target: Insulin-like growth factor 1 receptor (Homo sapiens) (UniProt P08069); test: Inhibition of Mg/ATP-autoactivated recombinant human N-terminal His6-tagged IGFR1 (959 to end residues) expressed in baculovirus infected Sf21 insect cells at 1 uM in presence of [gamma-33P]-ATP or [gamma-32P]-ATP relative to control
[18] = target: Discoidin domain-containing receptor 2 (Homo sapiens, UniProt Q16832); test: Inhibition of recombinant human N-terminal His6-tagged DDR2 (467 to end residues) expressed in baculovirus infected Sf21 insect cells using Axltide as substrate in presence of [gamma-33P]-ATP or [gamma-32P]-ATP
Discoidin domain-containing receptor 2, sequence (Q16832 whole entry, the tested form may be a part): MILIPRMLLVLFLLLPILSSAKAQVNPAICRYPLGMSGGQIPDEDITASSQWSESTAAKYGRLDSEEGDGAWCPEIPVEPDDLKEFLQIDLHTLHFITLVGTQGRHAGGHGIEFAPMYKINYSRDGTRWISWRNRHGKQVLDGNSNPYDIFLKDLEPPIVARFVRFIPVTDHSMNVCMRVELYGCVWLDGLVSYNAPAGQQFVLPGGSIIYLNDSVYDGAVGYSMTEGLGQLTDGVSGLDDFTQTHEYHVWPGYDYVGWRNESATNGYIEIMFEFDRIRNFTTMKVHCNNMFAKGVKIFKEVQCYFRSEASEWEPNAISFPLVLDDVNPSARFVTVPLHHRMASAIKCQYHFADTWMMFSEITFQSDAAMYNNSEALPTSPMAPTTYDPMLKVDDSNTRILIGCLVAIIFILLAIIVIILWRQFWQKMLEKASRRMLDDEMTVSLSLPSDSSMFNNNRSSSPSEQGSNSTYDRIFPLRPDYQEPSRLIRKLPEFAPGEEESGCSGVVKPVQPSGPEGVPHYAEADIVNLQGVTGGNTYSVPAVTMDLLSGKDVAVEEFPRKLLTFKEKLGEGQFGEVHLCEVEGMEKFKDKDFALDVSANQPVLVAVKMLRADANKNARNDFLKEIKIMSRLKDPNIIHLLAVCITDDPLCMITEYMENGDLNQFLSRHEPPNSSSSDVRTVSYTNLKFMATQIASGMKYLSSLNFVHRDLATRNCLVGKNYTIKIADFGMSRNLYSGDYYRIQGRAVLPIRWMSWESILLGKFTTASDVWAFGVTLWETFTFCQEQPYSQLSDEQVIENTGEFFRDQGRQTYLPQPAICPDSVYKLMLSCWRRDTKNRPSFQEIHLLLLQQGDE
Method in brief: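 Kinase panel of twenty-eight enzymes; IC50 values determined with ATP at the respective Km of each kinase.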

Cytochrome P450 2C19 = Cytochrome P450 2C19 (Homo sapiens, UniProt P33261); test: Inhibition of CYP2C19 in human liver microsomes by LC-MS/MS analysis; type: ADME; method in brief: as §1
[19] = target: Tyrosine-protein kinase Lck (Homo sapiens) (UniProt P06239); test: Inhibition of recombinant human full-length N-terminal His6-tagged LCK expressed in baculovirus infected Sf21 insect cells at 1 uM in presence of [gamma-33P]-ATP or [gamma-32P]-ATP relative to control
[20] = target: Hepatocyte growth factor receptor (Homo sapiens) (UniProt P08581); test: Inhibition of recombinant human N-terminal His6-tagged Met (974 to end residues) expressed in baculovirus infected Sf21 insect cells at 1 uM using KKKSPGEYVNIEFG as substrate in presence of [gamma-33P]-ATP or [gamma-32P]-ATP relative to control
[21] = AUC (0 to 7 hrs) in CD-1 mouse at 3 mg/kg, iv; type: ADME, organism-based; set-up: dose 3 mg/kg, time < 7 hr, route intravenous; details: in vivo

SMILES: Cc1cccc(Cn2nc(C)c3c(NC(=O)c4csc5c(N)ncnc45)cccc32)n1
- inhibition [1]: -2%
- inhibition [2]: > 60%
- inhibition [3]: 27%
- inhibition [4]: 12%
- inhibition [5]: > 60%
- inhibition [6]: 4%
- half-life [7]: 2.6 h
- Cmax [8]: 900 ng/mL
- half-life [9]: 1.6 h
- CI (MDA-MB-231 [10]): <0.1
- inhibition [11]: -9%
- Activity (MDA-MB-231 [12]): 67%
- inhibition [13]: 27%
- IC50 (Cytochrome P450 2C9): > 20000 nM
- IC50 (Cytochrome P450 3A4): > 20000 nM
- inhibition (MDA-MB-231 [14]): Dose-dependent effect
- Vd [15]: 2 L/kg
- IC50 [16]: 80 nM
- inhibition [17]: 56%
- IC50 [18]: 64 nM
- IC50 (Cytochrome P450 2C19): > 20000 nM
- inhibition [19]: 20%
- inhibition [20]: -9%
- AUC(0-t) at 7 h [21]: 3370 ng·h/mL
